“And” between values parts separate entries of the source, which are not always exact repeats. Identical values can stand only once. The source made the active and inactive calls. The rule behind the calls is not given here.
Tests used:
[1] = system: BP3; test: Induction of apoptosis in human BP3 cells expressing high level of Bfl-1 and Mcl-1 after 24 hrs by annexin V-FITC and propidium iodide staining; assay type: functional, cell-based
[2] = Metabolic stability of the compound in rat plasma after 40 mins; assay type: ADME, cell-free; conditions: read-out: Stability
[3] = system: Mus musculus; test: Toxicity in human Bcl2 expressing B6 transgenic BALB/c mouse up to 120 umol/kg, ip administered as single dose after 24 hrs; assay type: organism-based; conditions: in vivo
Outline: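 B6 Bcl-2 transgenic Balb/c mice, age- and sex-matched, given one intraperitoneal dose (60 or 120 μmol/kg, also 30 μmol/kg) in ethanol:Cremophor EL:saline 10:10:80, 500 μL; survival and signs of toxicity observed over 24 h before sacrifice.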

[4] = system: PPC-1; test: Antitumor activity against human PPC1 cells xenografted in nude mouse assessed as tumor regression at 50 mg/kg, ip administered 5 times measured on after 2 weeks relative to control; assay type: functional; conditions: route intraperitoneal
Outline: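 Female 6-week-old nude mice injected s.c. in the flank with 5×10^6 PPC-1 cells in 0.2 ml PBS; size-matched at 200 mm³, 6 per group. Compound given i.p. in ethanol:Cremophor EL:saline 10:10:80 (500 μL), three times in week 1, twice in week 2, once in week 3; controls got saline. Caliper volume (length × width²/2) 2–3 times weekly; T/C% = mean treated volume / mean control volume.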

[5] = system: Mus musculus; test: Reduction of spleen weight in human Bcl2 expressing B6 transgenic BALB/c mouse at 60 umol/kg, ip administered as single dose after 24 hrs relative to control; assay type: functional; parameters: scale not given: the % may be the effect or the level left
[6] = system: RS4-11; test: Induction of apoptosis in human RS4:11 cells expressing high level of Bcl-2 and Bcl-xL after 24 hrs by annexin V-FITC and propidium iodide staining; assay type: functional, cell-based
[7] = target: Apoptosis regulator Bcl-2 (Homo sapiens, UniProt P10415); test: Displacement of FITC-Bim BH3 peptide from Bcl-2 after 10 mins by fluorescence polarization assay
Apoptosis regulator Bcl-2, sequence (P10415 whole entry): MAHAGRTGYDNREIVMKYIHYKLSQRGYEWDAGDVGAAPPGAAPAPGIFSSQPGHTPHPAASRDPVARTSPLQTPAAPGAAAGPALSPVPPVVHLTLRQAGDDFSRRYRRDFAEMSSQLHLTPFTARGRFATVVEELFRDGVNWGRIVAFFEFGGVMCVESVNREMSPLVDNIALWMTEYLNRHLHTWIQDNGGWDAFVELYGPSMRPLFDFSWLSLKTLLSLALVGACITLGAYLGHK

[8] = target: T1, Bcl-2-like protein 1 (Homo sapiens, UniProt Q07817); test: Binding affinity Bcl-xL by isothermal titration calorimetry assay
T1 sequence (Q07817 whole entry): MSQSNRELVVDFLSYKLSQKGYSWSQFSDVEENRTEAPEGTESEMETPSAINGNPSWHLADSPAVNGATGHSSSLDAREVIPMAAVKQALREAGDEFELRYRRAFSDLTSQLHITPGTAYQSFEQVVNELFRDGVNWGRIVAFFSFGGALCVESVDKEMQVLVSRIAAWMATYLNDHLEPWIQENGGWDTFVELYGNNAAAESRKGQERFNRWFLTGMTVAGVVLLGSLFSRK

[9] = system: Mus musculus; test: Toxicity in human Bcl2 expressing B6 transgenic BALB/c mouse assessed as weight loss up to 120 umol/kg, ip administered as single dose after 24 hrs; assay type: organism-based; conditions: in vivo
[10] = species: Homo sapiens; test: Induction of apoptosis in human CLL after 24 hrs by annexin V-FITC and propidium iodide staining; assay type: functional
Outline: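 Freshly isolated primary leukaemic cells from CLL patients cultured in RPMI 1640 with 10% FBS and penicillin/streptomycin with various compound concentrations for 1 day. Annexin V-FITC/propidium iodide staining read by flow cytometry; annexin-V-negative, PI-negative cells counted as viable; LD50 derived from dose-response.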

[11] = target: Induced myeloid leukemia cell differentiation protein Mcl-1 (Homo sapiens, UniProt Q07820); test: Displacement of FITC-Bim BH3 peptide from Mcl-1 after 10 mins by fluorescence polarization assay
Induced myeloid leukemia cell differentiation protein Mcl-1, sequence (Q07820 whole entry): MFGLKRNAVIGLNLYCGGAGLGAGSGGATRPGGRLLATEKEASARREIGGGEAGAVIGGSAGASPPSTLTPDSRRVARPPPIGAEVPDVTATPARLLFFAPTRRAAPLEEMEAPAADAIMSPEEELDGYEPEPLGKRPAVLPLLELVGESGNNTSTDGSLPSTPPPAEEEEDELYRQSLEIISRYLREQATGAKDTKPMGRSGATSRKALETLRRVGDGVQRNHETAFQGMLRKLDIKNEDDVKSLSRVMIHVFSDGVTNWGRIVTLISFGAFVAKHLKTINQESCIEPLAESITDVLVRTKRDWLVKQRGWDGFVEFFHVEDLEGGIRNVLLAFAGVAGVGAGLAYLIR

[12] = target: T1, Bcl-2-like protein 1; test: Displacement of F-BakBH3 from Bcl-xL after 30 mins by fluorescence polarization assay
Outline: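 GST-Bcl-XL ΔTM (100 nM) preincubated with varying compound concentrations in PBS pH 7.4 for 10 min at room temperature. FITC-labelled Bak BH3 peptide (2.5 μL of 100 nM stock) then added. Polarization read at 480/535 nm after 30 min at room temperature. Wild-type and mutant Bak BH3 peptides served as plate controls. IC50 from sigmoidal dose-response fit; mean of three independent experiments ± SE.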

[13] = system: Mus musculus; test: Toxicity in human PPC1 cells xenografted nude mouse assessed as mortality at 50 mg/kg, ip administered weekly 3 times; assay type: organism-based, PPC-1; parameters: dose 50 mg/kg, route intraperitoneal; conditions: in vivo
Outline: (§1)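 PPC-1 flank xenografts (5×10^6 cells s.c.) in female 6-week-old nude mice, size-matched at 200 mm³, 6 per group. Compound given i.p. three times in the first week in ethanol:Cremophor EL:saline 10:10:80 (500 μL); controls got saline. Survival and body weight monitored during week 1.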

[14] = system: Mus musculus; test: Reduction of spleen weight in human Bcl2 expressing B6 transgenic BALB/c mouse at 60 umol/kg, ip administered as single dose after 24 hrs; assay type: functional; parameters: scale not given: the % may be the effect or the level left
[15] = target: T1, Bcl-2-like protein 1; test: Binding affinity Bcl-xL at 200 uM by one-dimensional 1H nuclear magnetic resonance spectroscopy
[16] = system: Mus musculus; test: Toxicity in human PPC1 cells xenografted nude mouse assessed as weight loss at 50 mg/kg, ip administered weekly 3 times; assay type: organism-based, PPC-1; parameters: dose 50 mg/kg, route intraperitoneal; conditions: in vivo
Outline: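 Nude mice carrying subcutaneous flank xenografts (5×10^6 cells), size-matched at 200 mm³, 6 per group. Dosed intraperitoneally in ethanol:Cremophor EL:saline 10:10:80, three times in week 1, twice in week 2, once in week 3; saline controls. Body weight followed over treatment and reported as average percentage loss.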

[17] = system: PPC-1; test: Antitumor activity against human PPC1 cells xenografted in nude mouse assessed as tumor regression at 50 mg/kg, ip administered weekly 3 times; assay type: functional, organism-based; parameters: dose 50 mg/kg
Outline: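 Female 6-week-old nude mice given 5×10^6 cells in 0.2 ml PBS subcutaneously in the flank; tumours size-matched at 200 mm³, 6 mice/group. Intraperitoneal injections in ethanol:Cremophor EL:saline 10:10:80 (500 μL), three times week 1, twice week 2, once week 3; controls received saline. Caliper volume (length×width²/2) two to three times weekly; T/C% = mean treated/mean control volume.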

[18] = system: Mus musculus; test: Reduction of spleen weight in ip dosed human Bcl2 expressing B6 transgenic BALB/c mouse administered as single dose after 24 hrs; assay type: functional, organism-based
[19] = target: T2, Bcl-2-related protein A1 (Homo sapiens, UniProt Q16548); test: Displacement of F-BakBH3 from Bfl-1 after 30 mins by fluorescence polarization assay
T2 sequence (Q16548 whole entry): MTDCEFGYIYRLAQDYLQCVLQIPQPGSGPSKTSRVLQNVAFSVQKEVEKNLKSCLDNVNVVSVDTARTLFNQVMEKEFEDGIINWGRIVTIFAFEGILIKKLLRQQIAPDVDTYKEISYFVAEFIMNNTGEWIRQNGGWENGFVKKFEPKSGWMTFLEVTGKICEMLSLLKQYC

[20] = system: Mus musculus; test: Toxicity in human PPC1 cells xenografted nude mouse assessed as mortality at 25 mg/kg, ip administered weekly 3 times; assay type: organism-based, PPC-1; parameters: dose 25 mg/kg, route intraperitoneal; conditions: in vivo; outline: as §1
[21] = system: Mus musculus; test: Reduction of spleen weight in human Bcl2 expressing B6 transgenic BALB/c mouse at 30 umol/kg, ip administered as single dose after 24 hrs; assay type: functional; parameters: scale not given: the % may be the effect or the level left
[22] = Metabolic stability of the compound in rat microsomes after 40 mins; assay type: ADME, Microsome; conditions: read-out: Stability
[23] = system: Mus musculus; test: Toxicity in human Bcl2 expressing B6 transgenic BALB/c mouse assessed as mortality at 60 umol/kg, ip administered as single dose after 24 hrs; assay type: organism-based; conditions: in vivo
Outline: (§2)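 Age- and sex-matched B6 Bcl2 transgenic mice (human BCL-2/IgH minigene on Balb/c background, no aggressive lymphoma yet) given a single i.p. injection of compound in 500 μL ethanol:Cremophor EL:saline 10:10:80. Controls received vehicle. Animals sacrificed at 24 h with Avertin; spleen removed and weighed.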

[24] = system: Mus musculus; test: Toxicity in human Bcl2 expressing B6 transgenic BALB/c mouse assessed as mortality at 30 umol/kg, ip administered as single dose after 24 hrs; assay type: organism-based; conditions: in vivo; outline: as §2

Structure (SMILES)	Activity [1]	remaining at 40 min [2] [%]	Activity [4] [%]	Activity [6]	IC50 [7] [µM]	Ki [7] [µM]	Kd [8] [µM]	LD50 [10] [µM]	IC50 [11] [µM]	Ki [11] [µM]	IC50 [12] [µM]	Ki [12] [µM]	Activity [14] [%]	Activity [15]	Activity [16]	Activity [17]	Activity [18]	Ki [19] [µM]	also measured
CC1=C(C2=C(C)C(=O)c3c(cc(O)c(O)c3CCc3ccc(C)cc3)C2=O)C(=O)c2cc(O)c(O)c(CCc3ccc(C)cc3)c2C1=O	Dose-dependent effect	86	33	Dose-dependent effect	3.12	2.08	2.5	10	2.05	1.37	3.1	2.07	30	Active	5% and 6.8%	Active	Dose-dependent effect	–	Activity [3]: Non-toxic; Activity [5]: 60%; Activity [9]: 5%; Activity [10]: Dose-dependent effect; Activity [13]: Non-toxic
CC1=C(C2=C(C)C(=O)c3c(cc(O)c(O)c3C(C)C)C2=O)C(=O)c2cc(O)c(O)c(C(C)C)c2C1=O	Dose-dependent effect	77	65	Dose-dependent effect	–	0.25	–	> 30	–	0.43	–	0.42	20	Active	9.3%	Active	Dose-dependent effect	1.47	–
CC1=C(C2=C(C)C(=O)c3c(cc(O)c(O)c3Cc3ccccc3)C2=O)C(=O)c2cc(O)c(O)c(Cc3ccccc3)c2C1=O	–	95	–	–	0.29	0.19	0.45	–	0.24	0.16	0.34	0.23	–	Active	–	–	Dose-dependent effect	0.43	IC50 [19]: 0.65 µM; Activity [20]: Toxic; Activity [21]: 86%; remaining at 40 min [22]: 91%; Activity [23]: Toxic; Activity [24]: Non-toxic

From ChEMBL document CHEMBL1269007, “Synthesis and biological evaluation of Apogossypolone derivatives as pan-active inhibitors of antiapoptotic B-cell lymphoma/leukemia-2 (Bcl-2) family proteins” (J Med Chem, 2010)
